Measured values from ChEMBL document CHEMBL1800061 (J Med Chem, 2010).
Activity calls are given as the source filed them. The calls are words filed in the database; no cut-off is given here.

Assays:
[1] = tested on: Mus musculus; assay: Inhibition of cyclin-dependent kinase substrate RB phosphorylation at Thr 821 in nude BALB/c mouse PBMC at 50 mg/kg, po measured after 24 hrs by immunostaining and flow cytometric analysis; assay type: functional, organism-based; parameters: dose 50 mg/kg
Outline: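 Seven-week-old female nu/nu-BALB/c nude mice got a single oral gavage (vehicle 28% PEG300/5% dimethylacetamide/10% HPB cyclodextrin in water). Blood was taken by cardiac puncture at 6 h or 24 h, red cells were lysed, and PBMC were fixed and permeabilized. Cells were stained with Rb, Rb pThr821, PolII or PolII pSer2 antibodies plus an Alexa488 secondary, then read by flow cytometry; n=4 (n=3 at 100 mg/kg).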

[2] = Metabolic stability in mouse liver microsomes as compound remaining at 1 uM; assay type: ADME, Microsome; conditions: read-out: Stability
Outline: (§1)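 Liver microsomes, test compound at 1 μM with NADP 1 mM, G6P 5 mM and G6PDHase 1 U/mL, in 0.6% methanol and 0.6% acetonitrile. Incubated 0 and 60 min at 37 °C. Reported as percent parent remaining, mean (range), n=2.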

[3] = Oral bioavailability in mouse at 10 mg/kg; assay type: ADME, organism-based; conditions: in vivo
[4] = molecular target: G1/S-specific cyclin-D1 (Homo sapiens) (UniProt P24385); assay: Inhibition of cyclin D1-mediated phosphorylation of RB protein in human HCT116 cells after 4 hrs by immunoblotting analysis; assay type: cell-based; conditions: HCT-116
Outline: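 HCT116 cells grown in DMEM with 10% FCS were plated at 8×10^5 per dish and treated after 24 h with compound in DMSO. Lysis was done 4 h later in RIPA buffer with phosphatase and protease inhibitor cocktails, and protein was quantified by BCA. Whole-cell lysates were immunoblotted for phospho-RB (Ser-780, Ser-795, Ser-801, Ser-807/811, Thr-821) and RNA polymerase II CTD Ser-2.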

[5] = molecular target: Myosin light chain kinase, smooth muscle (Homo sapiens) (UniProt Q15746); assay: Inhibition of Smooth muscle MLCK assessed as residual enzyme activity at 10 uM
[6] = molecular target: 3-phosphoinositide-dependent protein kinase 1 (Homo sapiens) (UniProt O15530); assay: Inhibition of PDK1 assessed as residual enzyme activity at 10 uM
[7] = tested on: PC-3; assay: Antiproliferative activity against human PC3 cells after 72 hrs by sulforhodamine B assay; assay type: functional; conditions: PC-3, 72 h
Outline: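 Cell lines were grown in DMEM with 10% FCS and treated with increasing concentrations for 72 h. Growth was read by sulforhodamine B staining and GI50 was derived. Values are means of at least three replicates with SD.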

[8] = tested on: Mus musculus; assay: Inhibition of cyclin-dependent kinase substrate […] phosphorylation in nude BALB/c mouse PBMC at 50 mg/kg, po measured after 24 hrs by immunostaining and flow cytometric analysis; assay type: functional, organism-based; parameters: dose 50 mg/kg
Outline: (§2)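 Female nu/nu-BALB/c athymic nude mice (7 weeks old) given a single oral gavage dose in 28% PEG300/5% dimethylacetamide/10% HPB cyclodextrin in water. PBMC were isolated from cardiac blood after red-cell lysis, then fixed, permeabilized and stained with primary antibodies (1:100, 1 h, RT) and an Alexa Fluor 488 secondary (1:200, 1 h). Read-out was flow cytometry; n=4 (n=3 at 100 mg/kg).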

[9] = Inhibition of PKBbeta assessed as residual enzyme activity at 10 uM
[10] = molecular target: Serine/threonine-protein kinase PLK1 (Homo sapiens) (UniProt P53350); assay: Inhibition of okadaic acid-activated PLK1 assessed as residual enzyme activity at 10 uM
[11] = molecular target: Dual specificity tyrosine-phosphorylation-regulated kinase 3 (Homo sapiens) (UniProt O43781); assay: Inhibition of DYRK3 assessed as residual enzyme activity at 10 uM
[12] = molecular target: Rho-associated protein kinase 2 (Homo sapiens) (UniProt O75116); assay: Inhibition of ROCK 2 assessed as residual enzyme activity at 10 uM
[13] = molecular target: Ribosomal protein S6 kinase alpha-3 (Homo sapiens) (UniProt P51812); assay: Inhibition of RSK2 assessed as residual enzyme activity at 10 uM
[14] = molecular target: Proto-oncogene tyrosine-protein kinase Src (Homo sapiens) (UniProt P12931); assay: Inhibition of Src assessed as residual enzyme activity at 10 uM
[15] = AUC (0 to last) in mouse at 10 mg/kg, ip; assay type: ADME, organism-based; parameters: time 0 - last, dose 10 mg/kg, route intraperitoneal; conditions: plasma
Outline: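 Mice given 10 mg/kg by the ip, iv or oral route. Plasma levels were measured at 8 time points, with 3 animals per route for po and iv. Parameters came from a noncompartmental model. AUCINF was extrapolated to infinity, and bioavailability was calculated from AUCINF. The terminal slope used 3 points.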

[16] = molecular target: Calcium/calmodulin-dependent protein kinase kinase 2 (Homo sapiens, UniProt Q96RR4); assay: Inhibition of CAMKKbeta
[17] = molecular target: Serine/threonine-protein kinase Chk1 (Homo sapiens) (UniProt O14757); assay: Inhibition of CHK1 assessed as residual enzyme activity at 10 uM
[18] = molecular target: Mitogen-activated protein kinase 15 (Homo sapiens, UniProt Q8TD08); assay: Inhibition of ERK8
[19] = molecular target: Casein kinase I isoform alpha (Homo sapiens, UniProt P48729); assay: Inhibition of CK1 at 0.1 uM
[20] = tested on: Mus musculus; assay: Inhibition of cyclin-dependent kinase substrate […] phosphorylation at Ser2 in po dosed nude BALB/c mouse PBMC measured after 6 hrs by immunostaining and flow cytometric analysis; assay type: organism-based; conditions: in vivo; outline: as §2
[21] = tested on: Mus musculus; assay: Inhibition of cyclin-dependent kinase substrate RB phosphorylation at Ser807/811 in HCT116 xenografted nude BALB/c mouse at 25 mg/kg/day, po measured after 14 days by immunostaining and […] relative to control; assay type: organism-based; parameters: route oral; conditions: in vivo, 336 h
Outline: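 HCT116 cells (5 × 10^6) were injected subcutaneously into the flank of female nu/nu-BALB/c nude mice. Mice were randomized at 100-200 mm3 and dosed daily by oral gavage for 14 days (vehicle 28% PEG300/5% dimethylacetamide/10% HPB cyclodextrin in water). Tumors were formalin-fixed and paraffin-embedded for Rb pSer807/811 or pThr821 immunohistochemistry (citrate pH 6.0 microwave retrieval), scoring >1000 cells per section. Student's t test.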

[22] = molecular target: Serine/threonine-protein kinase pim-2 (Homo sapiens) (UniProt Q9P1W9); assay: Inhibition of PIM2 assessed as residual enzyme activity at 10 uM
[23] = Metabolic stability in human liver microsomes as compound remaining at 1 uM; assay type: ADME, Microsome; conditions: read-out: Stability; outline: as §1
[24] = molecular target: Cyclin-A2 (Homo sapiens) (UniProt P20248); conditions: HCT-116, 1 umol/L
[25] = molecular target: Mitogen-activated protein kinase 15 (Homo sapiens) (UniProt Q8TD08); assay: Inhibition of ERK8 at 10 umol/L
[26] = molecular target: CDK6/cyclin D1 (Homo sapiens, UniProt Q00534); assay: Inhibition of CDK6/cyclinD1 assessed as amount of ATP […] by luciferase activity based PKLight assay; assay type: protein-complex assay
Outline: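 Purified recombinant CDK4/cycD1, CDK6/CycD1, CDK7/CycH/MAT1 or CDK9/CycT run with the supplier's substrate peptides under the manufacturer's protocol. Inhibition was read as ATP left at the end of the reaction, measured by luciferase luminescence (PKLight).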

Chain of Dual specificity tyrosine-phosphorylation-regulated kinase 3 (Homo sapiens) (O43781 whole entry): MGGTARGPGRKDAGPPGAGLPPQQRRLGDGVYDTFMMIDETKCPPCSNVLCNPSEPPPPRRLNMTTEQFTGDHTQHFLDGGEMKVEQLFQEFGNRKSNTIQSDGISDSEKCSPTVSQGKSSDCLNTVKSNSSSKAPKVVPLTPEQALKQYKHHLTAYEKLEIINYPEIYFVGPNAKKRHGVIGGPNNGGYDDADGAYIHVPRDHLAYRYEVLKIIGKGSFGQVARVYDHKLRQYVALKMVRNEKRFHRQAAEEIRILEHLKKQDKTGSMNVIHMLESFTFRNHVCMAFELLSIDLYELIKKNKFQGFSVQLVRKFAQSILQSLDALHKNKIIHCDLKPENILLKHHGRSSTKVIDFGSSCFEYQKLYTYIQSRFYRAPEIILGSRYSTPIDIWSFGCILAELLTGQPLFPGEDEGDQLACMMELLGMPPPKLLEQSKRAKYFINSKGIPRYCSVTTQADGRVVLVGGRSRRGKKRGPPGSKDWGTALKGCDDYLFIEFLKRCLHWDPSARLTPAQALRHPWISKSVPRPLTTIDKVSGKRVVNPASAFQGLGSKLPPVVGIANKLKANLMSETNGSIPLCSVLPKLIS
Chain of Myosin light chain kinase, smooth muscle (Homo sapiens) (Q15746 whole entry): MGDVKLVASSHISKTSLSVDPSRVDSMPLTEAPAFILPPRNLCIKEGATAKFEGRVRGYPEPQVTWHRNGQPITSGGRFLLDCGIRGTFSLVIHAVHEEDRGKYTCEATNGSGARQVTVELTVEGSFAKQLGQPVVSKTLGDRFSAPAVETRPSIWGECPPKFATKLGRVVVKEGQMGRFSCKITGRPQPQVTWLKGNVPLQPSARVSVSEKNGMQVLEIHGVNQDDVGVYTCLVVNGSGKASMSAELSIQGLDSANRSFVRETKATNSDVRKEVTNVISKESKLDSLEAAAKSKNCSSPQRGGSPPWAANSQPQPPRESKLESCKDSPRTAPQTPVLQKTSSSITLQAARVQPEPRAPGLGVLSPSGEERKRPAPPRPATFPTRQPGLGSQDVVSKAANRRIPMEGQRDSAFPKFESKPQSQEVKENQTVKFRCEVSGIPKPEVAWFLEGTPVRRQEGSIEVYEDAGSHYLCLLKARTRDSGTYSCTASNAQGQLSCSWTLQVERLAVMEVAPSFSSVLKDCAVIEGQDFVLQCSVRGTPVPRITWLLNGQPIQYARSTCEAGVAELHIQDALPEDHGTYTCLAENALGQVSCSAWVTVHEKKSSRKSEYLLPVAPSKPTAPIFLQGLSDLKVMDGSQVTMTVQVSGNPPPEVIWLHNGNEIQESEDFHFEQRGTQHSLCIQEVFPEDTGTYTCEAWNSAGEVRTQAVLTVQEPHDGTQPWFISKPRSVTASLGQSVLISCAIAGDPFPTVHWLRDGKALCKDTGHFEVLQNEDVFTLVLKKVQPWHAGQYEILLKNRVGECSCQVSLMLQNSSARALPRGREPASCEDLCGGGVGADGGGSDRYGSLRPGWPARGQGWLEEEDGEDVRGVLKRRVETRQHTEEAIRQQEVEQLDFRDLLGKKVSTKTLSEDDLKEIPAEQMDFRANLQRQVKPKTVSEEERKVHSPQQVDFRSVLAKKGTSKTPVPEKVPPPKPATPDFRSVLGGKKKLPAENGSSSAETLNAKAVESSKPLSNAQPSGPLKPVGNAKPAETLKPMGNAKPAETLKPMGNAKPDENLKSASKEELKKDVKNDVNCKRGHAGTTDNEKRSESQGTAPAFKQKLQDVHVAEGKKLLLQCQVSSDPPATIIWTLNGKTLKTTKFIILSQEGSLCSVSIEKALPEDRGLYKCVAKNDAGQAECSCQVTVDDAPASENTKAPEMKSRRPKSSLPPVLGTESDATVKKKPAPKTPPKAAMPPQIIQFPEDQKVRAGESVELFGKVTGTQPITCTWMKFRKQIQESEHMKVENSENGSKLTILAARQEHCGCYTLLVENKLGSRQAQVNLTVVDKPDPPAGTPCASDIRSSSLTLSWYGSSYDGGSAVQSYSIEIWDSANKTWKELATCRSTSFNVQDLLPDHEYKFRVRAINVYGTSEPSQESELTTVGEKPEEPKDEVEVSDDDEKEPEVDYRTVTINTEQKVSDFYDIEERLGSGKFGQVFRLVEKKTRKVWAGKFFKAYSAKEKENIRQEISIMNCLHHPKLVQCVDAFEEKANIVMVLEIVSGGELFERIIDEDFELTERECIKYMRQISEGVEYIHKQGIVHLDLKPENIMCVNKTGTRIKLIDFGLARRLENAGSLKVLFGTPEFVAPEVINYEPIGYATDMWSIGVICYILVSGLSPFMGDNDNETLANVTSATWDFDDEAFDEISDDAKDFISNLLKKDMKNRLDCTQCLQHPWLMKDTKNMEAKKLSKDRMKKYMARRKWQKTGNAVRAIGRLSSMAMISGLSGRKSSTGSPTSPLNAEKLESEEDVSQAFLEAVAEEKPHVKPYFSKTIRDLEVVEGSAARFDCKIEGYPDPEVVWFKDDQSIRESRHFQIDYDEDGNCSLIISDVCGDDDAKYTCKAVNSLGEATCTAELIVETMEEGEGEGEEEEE
Chain of Cyclin-A2 (Homo sapiens) (P20248 whole entry): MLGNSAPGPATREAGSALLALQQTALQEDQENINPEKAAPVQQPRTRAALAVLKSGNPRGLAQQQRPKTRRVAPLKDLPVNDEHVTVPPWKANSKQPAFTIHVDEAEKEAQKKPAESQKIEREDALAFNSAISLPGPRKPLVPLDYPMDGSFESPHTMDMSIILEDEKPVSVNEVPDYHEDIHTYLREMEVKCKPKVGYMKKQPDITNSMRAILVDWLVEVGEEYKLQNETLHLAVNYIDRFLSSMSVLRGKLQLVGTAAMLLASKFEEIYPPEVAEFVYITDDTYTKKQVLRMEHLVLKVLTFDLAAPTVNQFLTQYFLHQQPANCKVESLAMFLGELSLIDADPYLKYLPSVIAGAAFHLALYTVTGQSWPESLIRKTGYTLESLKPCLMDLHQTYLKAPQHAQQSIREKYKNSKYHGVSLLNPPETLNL
Chain of Calcium/calmodulin-dependent protein kinase kinase 2 (Q96RR4 whole entry): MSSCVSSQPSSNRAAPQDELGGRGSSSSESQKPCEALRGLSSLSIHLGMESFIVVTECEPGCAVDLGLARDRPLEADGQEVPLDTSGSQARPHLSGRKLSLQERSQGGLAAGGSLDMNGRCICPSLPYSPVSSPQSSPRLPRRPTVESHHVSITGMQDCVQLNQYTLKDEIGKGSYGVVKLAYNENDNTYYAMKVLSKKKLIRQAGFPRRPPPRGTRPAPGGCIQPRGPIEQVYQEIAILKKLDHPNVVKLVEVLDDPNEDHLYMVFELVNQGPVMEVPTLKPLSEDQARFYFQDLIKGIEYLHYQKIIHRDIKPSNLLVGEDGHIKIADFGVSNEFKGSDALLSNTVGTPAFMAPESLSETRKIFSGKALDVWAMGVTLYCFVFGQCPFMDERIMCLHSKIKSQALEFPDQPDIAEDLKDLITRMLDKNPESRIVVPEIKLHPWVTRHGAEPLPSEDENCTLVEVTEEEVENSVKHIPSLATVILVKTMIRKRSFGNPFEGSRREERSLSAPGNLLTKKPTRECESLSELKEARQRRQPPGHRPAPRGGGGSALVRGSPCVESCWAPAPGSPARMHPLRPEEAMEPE
Chain of Serine/threonine-protein kinase Chk1 (Homo sapiens) (O14757 whole entry): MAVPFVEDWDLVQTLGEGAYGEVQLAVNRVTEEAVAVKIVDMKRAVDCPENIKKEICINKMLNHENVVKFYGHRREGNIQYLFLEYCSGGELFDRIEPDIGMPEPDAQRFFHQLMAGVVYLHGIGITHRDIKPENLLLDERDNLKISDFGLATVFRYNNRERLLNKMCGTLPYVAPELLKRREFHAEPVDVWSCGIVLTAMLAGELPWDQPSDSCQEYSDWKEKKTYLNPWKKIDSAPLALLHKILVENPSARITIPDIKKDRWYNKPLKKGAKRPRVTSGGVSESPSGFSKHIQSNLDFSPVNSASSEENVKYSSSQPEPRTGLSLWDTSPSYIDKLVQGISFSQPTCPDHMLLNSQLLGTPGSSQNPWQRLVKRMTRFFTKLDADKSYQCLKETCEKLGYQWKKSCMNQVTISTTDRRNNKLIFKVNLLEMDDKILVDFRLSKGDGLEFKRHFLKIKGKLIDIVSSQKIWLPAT
Chain of CDK6/cyclin D1 (P24385 whole entry): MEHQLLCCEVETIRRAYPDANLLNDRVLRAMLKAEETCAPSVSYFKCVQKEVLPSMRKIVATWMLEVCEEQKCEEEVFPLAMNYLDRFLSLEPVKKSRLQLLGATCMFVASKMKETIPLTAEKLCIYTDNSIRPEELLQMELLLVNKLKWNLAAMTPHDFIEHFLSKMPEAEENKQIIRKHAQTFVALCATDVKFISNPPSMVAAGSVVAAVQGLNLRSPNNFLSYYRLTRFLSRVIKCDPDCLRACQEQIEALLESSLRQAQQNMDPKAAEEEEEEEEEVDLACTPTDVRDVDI
Chain of CDK6/cyclin D1 (Q00534 whole entry): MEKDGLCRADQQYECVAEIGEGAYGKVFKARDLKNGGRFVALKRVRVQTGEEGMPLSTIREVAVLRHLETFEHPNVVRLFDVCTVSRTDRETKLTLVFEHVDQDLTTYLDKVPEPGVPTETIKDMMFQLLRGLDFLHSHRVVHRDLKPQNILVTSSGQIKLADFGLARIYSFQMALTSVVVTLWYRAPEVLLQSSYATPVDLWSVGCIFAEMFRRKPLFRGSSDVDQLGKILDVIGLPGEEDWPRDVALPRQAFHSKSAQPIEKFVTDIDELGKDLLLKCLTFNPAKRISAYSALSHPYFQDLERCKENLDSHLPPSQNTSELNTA
Chain of G1/S-specific cyclin-D1 (Homo sapiens) (P24385 whole entry): as the sequence (P24385 whole entry) above
Chain of Serine/threonine-protein kinase pim-2 (Homo sapiens) (Q9P1W9 whole entry, looked up): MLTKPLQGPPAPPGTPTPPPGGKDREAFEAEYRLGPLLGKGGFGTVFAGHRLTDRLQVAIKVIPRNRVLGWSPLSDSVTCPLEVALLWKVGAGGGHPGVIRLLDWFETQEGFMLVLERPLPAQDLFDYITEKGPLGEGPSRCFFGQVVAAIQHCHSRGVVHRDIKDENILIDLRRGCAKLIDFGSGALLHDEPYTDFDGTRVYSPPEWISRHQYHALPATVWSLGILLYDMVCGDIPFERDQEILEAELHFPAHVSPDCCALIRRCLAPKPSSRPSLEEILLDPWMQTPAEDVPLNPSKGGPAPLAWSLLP

Compound: CC(C)c1cnn2c(NCc3ccccc3)cc(N[C@@H](CO)[C@H](O)CO)nc12
- inhibition [1]: inactive
- remaining at 1 µM [2]: 29%
- bioavailability [3]: 88%
- inhibition [4]: inactive
- Activity [5]: 101%
- Activity [6]: 84%
- GI50 [7]: 0.5 µM
- inhibition [8]: inactive
- Activity [9]: 105%
- Activity [10]: 97%
- Activity [11]: 88%
- Activity [12]: 102%
- Activity [13]: 90%
- Activity [14]: 95%
- AUC(0-t) [15]: 26.4 µg·h/mL
- IC50 [16]: 2.45 µM
- Activity [17]: 98%
- IC50 [18]: 0.33 µM
- inhibition [19]: < 50%
- inhibition (INH) [20]: Dose-dependent effect
- inhibition (INH) [21]: Active
- Activity [22]: 94%
- remaining at 1 µM [23]: 83%
- inhibition [24]: Active
- inhibition [25]: 74%
- IC50 [26]: 35.5 µM
